The values below come from ChEMBL document CHEMBL3421619, “Nicotinic Acid Adenine Dinucleotide Phosphate Analogues Substituted on the Nicotinic Acid and Adenine Ribosides. Effects on ReceptorMediated Ca²⁺ Release” (J Med Chem, 2015).

Test [1] can be described thus: Activation of NAADP receptor in Strongylocentrotus purpuratus egg homogenates assessed as Ca2+ release by Fluo-3 dye based fluorometric assay. In outline: (§1)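 Egg homogenate microsomes from S. purpuratus loaded with Ca2+ in presence of ATP and 3 μM fluo-3; analogue added at a range of concentrations and released Ca2+ read as fluorescence increase (excitation 490 nm, emission 535 nm) on a plate reader; pH 7.2; triplicate; EC50 from concentration–response; fold values relative to NAADP.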

In test [2] the test system is Strongylocentrotus purpuratus. Put plainly: Activation of NAADP receptor in Strongylocentrotus purpuratus egg homogenates assessed as Ca2+ release by Fluo-3 dye based fluorometric assay relative to NAADP. In outline: as §1
Test [3] can be described thus: Displacement of [32P]NAADP from NAADP receptor in Strongylocentrotus purpuratus egg homogenates incubated for 90 mins by liquid scintillation counting method. Summed up:
(§2)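 Competition binding in filter plates: S. purpuratus egg homogenate incubated 90 min simultaneously with 0.2 nM [32P]NAADP and seven concentrations of test ligand; filtered, washed, filter-bound radioactivity counted by liquid scintillation; IC50 ± SEM with n; fold values relative to NAADP.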

Test [4] deals with Strongylocentrotus purpuratus. Put plainly: Displacement of [32P]NAADP from NAADP receptor in Strongylocentrotus purpuratus egg homogenates incubated for 90 mins by liquid scintillation counting method relative to NAADP. Summed up: as §2
A short description of test [5]: Desensitization of NAADP receptor in Strongylocentrotus purpuratus egg homogenates assessed as inhibition of NAADP-induced Ca2+ release pre-treated for 7 mins before NAADP addition by Fluo-3 dye based fluorometric assay. Summed up:
(§3)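 S. purpuratus egg homogenates pretreated 7 min with varying analogue concentrations, then challenged with saturating NAADP (1 μM); Ca2+ release read by fluo-3 fluorescence (ex 490/em 535 nm); IC50 for inhibition of release from concentration–response, triplicate, reported ± SEM with n; fold values relative to NAADP.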

Test [6] concerns Strongylocentrotus purpuratus. Kind of test: Desensitization of NAADP receptor in Strongylocentrotus purpuratus egg homogenates assessed as inhibition of NAADP-induced Ca2+ release pre-treated for 7 mins before NAADP addition by Fluo-3 dye based fluorometric assay relative to NAADP. In outline: as §3
A short description of test [7]: Activation of NAADP receptor in sea urchin egg homogenates assessed as Ca2+ release. In kind it is tissue-based, Echinoidea. Summed up: as §1
In test [8] the test system is Strongylocentrotus purpuratus. Put plainly: Ratio of activation of NAADP receptor in Strongylocentrotus purpuratus egg homogenates by Ca2+ release assay to IC50 for NAADP receptor in Strongylocentrotus purpuratus egg homogenates by [32P]NAADP binding assay.
Test [9] concerns Strongylocentrotus purpuratus. Put plainly: Ratio of activation of NAADP receptor in Strongylocentrotus purpuratus egg homogenates by Ca2+ release assay to IC50 for desensitization of NAADP receptor in Strongylocentrotus purpuratus egg homogenates by Ca2+ release assay.

The term EC50 denotes the concentration needed to bring the measured effect to its halfway point. In general, IC50 refers to the concentration that inhibits the measured activity by half. For `Nc1ncnc2c1nc(Br)n2[C@@H]1O[C@H](COP(=O)([O-])OP(=O)(O)OC[C@@H]2O[C@H]([n+]3cccc(C(=O)O)c3)[C@@H](O)[C@H]2O)[C@@H](O)[C@H]1OP(=O)(O)O`, the EC50 in test [1] turned out to be 0.709 µM. For the same compound, in [2], the Ratio EC50 worked out at 27.5. Besides, the concentration for half-maximal inhibition (IC50) worked out at 0.0157 µM in [3] and 0.0153 µM in [5]. Moreover, the results for the Ratio IC50 in test [4] and in test [6] were 42.4 and 32.6, respectively.

On to `CC(=O)NCCCc1cc(C(=O)O)c[n+]([C@H]2O[C@@H](COP(=O)(O)OP(=O)([O-])OC[C@H]3O[C@@H](n4cnc5c(N)ncnc54)[C@H](OP(=O)(O)O)[C@@H]3O)[C@H](O)[C@@H]2O)c1`, for which the EC50 in test [1] is 41.7 µM. In [2], the Ratio EC50 amounted to 1620. Also, the values for the IC50 in [3] and in test [5] were 1.8 µM and 1.23 µM, respectively. Also, the Ratio IC50 in test [4] came out at 4880; in test [6], 2620.

As for `[N-]=[N+]=Nc1cc(C(=O)O)c[n+]([C@H]2O[C@@H](COP(=O)(O)OP(=O)([O-])OC[C@H]3O[C@@H](n4c(Br)nc5c(N)ncnc54)[C@H](OP(=O)(O)O)[C@@H]3O)[C@H](O)[C@@H]2O)c1`, in test [1], the EC50 was 1360 µM. The Ratio EC50 in test [2] was found to be 52800. The IC50 in [3] was found to be 0.372 µM; in test [5] it was 0.576 µM. In addition, the figures for the Ratio IC50 in [4] and in test [6] were 1000 and 1220, respectively.

With `Nc1ncnc2c1ncn2[C@@H]1O[C@H](COP(=O)(O)OP(=O)(O)OC[C@@H]2O[C@H]([n+]3cccc(C(=O)[O-])c3)[C@@H](O)[C@H]2O)[C@@H](O)[C@H]1OP(=O)(O)O` [NICOTINIC ACID ADENINE DINUCLEOTIDE PHOSPHATE], the EC50 came to 0.02 µM in test [7] and 0.0258 µM in test [1]. Besides, the values for the IC50 in test [3] and in test [5] were 0.00037 µM and 0.00047 µM, respectively.

For `[N-]=[N+]=NCCCc1cc(C(=O)O)c[n+]([C@H]2O[C@@H](COP(=O)(O)OP(=O)([O-])OC[C@H]3O[C@@H](n4cnc5c(N)ncnc54)[C@H](OP(=O)(O)O)[C@@H]3O)[C@H](O)[C@@H]2O)c1`, the EC50 in [1] stood at 30.7 µM. Moreover, the Ratio EC50 in [2] stood at 1190. For the same compound, the IC50 in [3] was found to be 0.0563 µM; in test [5] it was 0.0456 µM. Also, the figures for the Ratio IC50 in test [4] and in test [6] were 152 and 97, respectively.

For the compound `CC(=O)Nc1cc(C(=O)O)c[n+]([C@H]2O[C@@H](COP(=O)(O)OP(=O)([O-])OC[C@H]3O[C@@H](n4cnc5c(N)ncnc54)[C@H](OP(=O)(O)O)[C@@H]3O)[C@H](O)[C@@H]2O)c1`, in test [1], the EC50 came to 0.626 µM. For the same compound, the Ratio EC50 in [2] stood at 24.3. For the same compound, the figures for the 50% inhibitory concentration (IC50) in [3] and in test [5] were 0.015 µM and 0.0215 µM, respectively. Moreover, the Ratio IC50 in test [4] was determined as 40.5; in test [6] it was 45.7.

Consider `Nc1ncnc2c1ncn2[C@@H]1O[C@H](COP(=O)([O-])OP(=O)(O)OC[C@@H]2O[C@H]([n+]3cc(O)cc(C(=O)O)c3)[C@@H](O)[C@H]2O)[C@@H](O)[C@H]1OP(=O)(O)O`, for which the EC50 in test [1] came to 1.93 µM. Besides, the Ratio EC50 in test [2] amounted to 74.9. Further, the results for the IC50 in test [3] and in test [5] were 0.0189 µM and 0.0231 µM, respectively. The Ratio IC50 stood at 51 in test [4] and 49.1 in [6].

On to `[N-]=[N+]=Nc1nc2c(N)ncnc2n1[C@@H]1O[C@H](COP(=O)([O-])OP(=O)(O)OC[C@@H]2O[C@H]([n+]3cccc(C(=O)O)c3)[C@@H](O)[C@H]2O)[C@@H](O)[C@H]1OP(=O)(O)O`, for which the EC50 in [1] came out at 0.0477 µM. Further, in test [2], the Ratio EC50 worked out at 1.8. For the same compound, the concentration for half-maximal inhibition (IC50) in [3] was determined as 0.0007 µM; in [5], 0.0006 µM. For the same compound, the Ratio IC50 in test [4] amounted to 1.9; in test [6] it was 1.3.

Regarding `CC(C)(C)OC(=O)NCCCc1cc(C(=O)O)c[n+]([C@H]2O[C@@H](COP(=O)(O)OP(=O)([O-])OC[C@H]3O[C@@H](n4cnc5c(N)ncnc54)[C@H](OP(=O)(O)O)[C@@H]3O)[C@H](O)[C@@H]2O)c1`, the concentration giving a half-maximal response (EC50) in test [1] worked out at 160 µM. Also, the Ratio EC50 in [2] turned out to be 6200. Also, the IC50 came to 3.27 µM in test [3] and 0.942 µM in test [5]. For the same compound, the Ratio IC50 is 8840 in test [4] and 2000 in test [6].

Turning to `CSc1cc(C(=O)O)c[n+]([C@H]2O[C@@H](COP(=O)(O)OP(=O)([O-])OC[C@H]3O[C@@H](n4cnc5c(N)ncnc54)[C@H](OP(=O)(O)O)[C@@H]3O)[C@H](O)[C@@H]2O)c1`, the EC50 in test [1] amounted to 0.151 µM. Moreover, the Ratio EC50 in [2] is 5.9. Further, the IC50 was 0.0068 µM in test [3] and 0.0042 µM in test [5]. Further, the figures for the Ratio IC50 in test [4] and in test [6] were 18.4 and 8.9, respectively. The Ratio in test [8] and in [9] was 100 throughout.

For `Nc1ncnc2c1ncn2[C@@H]1O[C@H](COP(=O)([O-])OP(=O)(O)OC[C@@H]2O[C@H]([n+]3cc(CCCO)cc(C(=O)O)c3)[C@@H](O)[C@H]2O)[C@@H](O)[C@H]1OP(=O)(O)O`, the EC50 in test [1] was determined as 4.43 µM. The Ratio EC50 in test [2] was determined as 172. In addition, the IC50 in test [3] was determined as 0.049 µM; in [5], 0.122 µM. The Ratio IC50 in test [4] was found to be 132; in [6] it was 260.

Turning to `NCCCc1cc(C(=O)O)c[n+]([C@H]2O[C@@H](COP(=O)(O)OP(=O)([O-])OC[C@H]3O[C@@H](n4cnc5c(N)ncnc54)[C@H](OP(=O)(O)O)[C@@H]3O)[C@H](O)[C@@H]2O)c1`, the EC50 in test [1] is greater than 1000 µM. In [2], the Ratio EC50 was greater than 33300. The half-inhibitory concentration (IC50) in [3] was greater than 1000 µM; in test [5], 674 µM. Besides, the Ratio IC50 in test [4] was greater than 2e+06; in test [6], 1.43e+06.
